Assay results reported in ChEMBL document CHEMBL4513216, “Probing the Open Global Health Chemical Diversity Library for Multistage-Active Starting Points for Next-Generation Antimalarials” (ACS Infect Dis, 2020).

Experiment: Toxicity liver stage against HepG2, at 10uM
Type: cell-based
Design: test concentration 10 uM, cell line HepG2-A16-CD81EGFP
Conditions: human, HepG2-A16-CD81EGFP cells; read-out: INHIBITION
How it was run: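 Uninfected HepG2-A16-CD81EGFP cells, 3 × 10^3 per well, 1536-well, plated on prespotted compound at 10 μM final, parasite-free screening media added to match infected plates; puromycin 10 μM positive, DMSO 0.5% negative; run in parallel with 48 h PbLuc assay at 37 °C, 5% CO2; viability by CellTiter-Glo luminescence, normalized to controls.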

Row | SMILES | cytotoxicity at 10 µM
1 | Cc1cc(=O)n2nc(Oc3ccc(C#N)cc3Cl)sc2n1 | 1.15%
2 | CC(=O)N(C)Cc1ccccc1NCc1c(C)noc1C | 5.76%
3 | Cc1ccccc1OCCn1cnc2oc(C)c(C(=O)O)c2c1=O | 11%
4 | Cc1ccc(Oc2ncccc2C(=O)O)c(C)c1 | 2.4%
5 | COCCn1ccc2cc(C(=O)NC3CCOC(C)(C)C3)ccc21 (stereo not given) | -0.508%
6 | Cc1ccccc1-n1ncc2c(=O)n(CCN3CCCC3)cnc21 | -11.3%
7 | Cc1ccc(NC(=O)NCCn2cnc(C)c(C)c2=O)cc1F | 3.22%
8 | COC(=O)c1ccc(S(=O)(=O)NCC(C)(O)c2cccs2)cc1 (stereo not given) | -6.87%
9 | CCOC(=O)N1CCC(Oc2ccc(C(F)(F)F)cn2)CC1 | 7.5%
10 | O=C(COc1ccccc1F)NCCC(O)c1ccoc1 (stereo not given) | -13.4%
11 | COCCN(C)C(=O)c1ccc2onc(-c3coc(C)n3)c2c1 | -144%
12 | CCOc1ncnc2c1CCN(S(=O)(=O)C1CC1)CC2 | 3.42%
13 | CNC(=O)[C@@]12CCC3(CCN(C(=O)COC)CC3)[C@@H]1CN(S(C)(=O)=O)C2 | 4.53%
14 | Cc1cnc2n(c1=O)CC(C(=O)Nc1ccccc1Cl)CS2 (stereo not given) | -10.7%
15 | CCCNC(=O)c1cc2c(nc1O)CCC(C)C2 (stereo not given) | 0.717%
16 | COCC1c2nnn(CC3CC3)c2CCN1C(=O)c1ccnnc1 (stereo not given) | -7.44%
17 | Cc1cc(N2CCC(O)(CN(C)C(=O)CCCN)C2)c2cnccc2n1 (stereo not given) | -8.65%
18 | CC1(c2ncc(CN3CCN(c4ccccn4)CC3)cn2)CCCCO1 (stereo not given) | 2.68%
19 | COCC(=O)N1CCCC1c1nc(C)c2c(n1)N(CC(C)C)C(=O)CC2 (stereo not given) | 1.6%
20 | Cc1nc(C)c(C(=O)N2CCCC2(C)C(=O)NC2CCCC2)s1 (stereo not given) | -1.13%
21 | Cc1ccc(N(C)[C@@H]2CC[C@@H]3CN(C(=O)CC4CCOCC4)C[C@@H]32)nn1 | -1.79%
22 | Cn1cc(C(=O)N2CCCC(c3ccncc3)C2)cn1 (stereo not given) | -13%
23 | Cc1nc(CN(Cc2ccccc2F)C2CCC2)no1 | 6.95%
24 | O=C1NCCCCC1SCc1coc(-c2cccc(F)c2)n1 (stereo not given) | 7%
25 | CN(C)c1ccc(NC(=O)CN2CCS(=O)(=O)CC2)cn1 | 6.56%
26 | CN1CCCN(S(=O)(=O)c2cn(C)cn2)c2cc(Cl)ccc21 | 2.14%
27 | CCOc1ccc(N(C)Cc2nnc(C3CC3)o2)cc1 | 8.17%
28 | COc1c(C)cnc(CN2CCn3c(nnc3C(C)C)C2)c1C | 5.56%

Row | SMILES | cytotoxicity at 10 µM
29 | Cn1c(CS(=O)(=O)Cc2ccc(Cl)cc2)cc(=O)n(C)c1=O | 5.59%
30 | Cn1c(N)nnc1SC1CCCN(c2ccccc2F)C1=O (stereo not given) | -7.29%
31 | CC(C)N(C)C(=O)C1CSCN1S(=O)(=O)c1cccs1 (stereo not given) | -5.96%
32 | Cc1cnn(CC(C)NCc2cc(=O)n3cc(C)ccc3n2)c1 (stereo not given) | 3.89%
33 | Cc1nccn1-c1cc(CNS(=O)(=O)N2CCCC(C)C2)ccn1 (stereo not given) | -2.42%
34 | CCN(C(=O)C1=NN(c2ccccc2)C(=O)CN1)c1ccccc1 | 12%
35 | CCN(CC(=O)NC)C(=O)c1sc(Cc2ccccc2)nc1C | -6.37%
36 | CC(C)(C)c1noc(CN2CCCC(CNS(N)(=O)=O)C2)n1 (stereo not given) | 1.3%
37 | CN(CC(O)C(F)(F)F)C(=O)Nc1cccc(N2CCCC2)c1 (stereo not given) | 5.48%
38 | CCS(=O)(=O)N1Cc2ccccc2CC1C(=O)OCc1c(C)noc1C (stereo not given) | -9.26%
39 | CCc1ccc(-c2noc(Cn3nc(C(N)=O)ccc3=O)n2)cc1 | -4.22%
40 | CC(C)c1n[nH]c(C2CN(CC(=O)N(C)Cc3ccco3)CCO2)n1 (stereo not given) | -5.92%
41 | CN1CCOC(CNC(=O)C2(c3cccc(C(F)(F)F)c3)CCCC2)C1 (stereo not given) | -4.22%
42 | COc1cc(CCNC(=O)NCCC2CCCO2)ccc1C (stereo not given) | 9.92%
43 | CC(=O)c1c(C)cc(C)c(Cn2ccnc2S(C)(=O)=O)c1C | -0.657%
44 | Cc1ccnc(N2CCCC(c3noc(C(C)C)n3)C2)n1 (stereo not given) | 21.9%
45 | CCOCC(=O)N(Cc1ccccn1)Cc1ccccc1C | 3.21%
46 | CC(C)c1cc(CNC(=O)NCc2cccc(N3CC=CC3)c2)on1 | 9.99%
47 | CC(Cn1ccnc1)NS(=O)(=O)c1ccc(C#N)c(Cl)c1 (stereo not given) | -9.97%
48 | COc1ccccc1NC(=O)Cc1c(C)nc2c(c1C)c(=O)[nH]n2C | -1.68%
49 | OC(CNc1cncc(OCc2ccccc2)n1)c1ccco1 (stereo not given) | -1.53%
50 | CCN1CCC(NC(=O)CN2CCCCC2Cn2cccn2)CC1 (stereo not given) | -2.71%
51 | COc1cc(NCc2c(C)noc2C)c(C(=O)N(C)C)cc1OC | 6.85%
52 | COc1cccc(CN(C)C(=O)CCC(=O)c2ccccc2)c1OC | -3.62%
53 | CCOc1ccc(NC(=O)N2CCOC(C(N)=O)C2)cc1Cl (stereo not given) | -140%
54 | Cc1ccc(C(=O)N(C)Cc2nccn2CC(F)(F)F)cn1 | 2.52%
55 | COCCN(Cc1cccc(C#N)c1)Cc1nnsc1Cl | 7.96%
